# Screening results: PubChem BioAssay, several laboratories
# Only some compounds are listed: those with a hit (about 3.8% of all), similar ones and a draw of the others.
# rCAG RNA binder: binds r(CAG) RNA repeats | inhibition, % at 3 µM | actives 1.3% (n = 370,000) | r(CAG) RNA repeat, TO-PRO-1 dye displacement fluorescence | AID 651821;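 active = inhibition above the plate cutoff, the mean of all test compounds on that plate plus 3 SD, cut at about 35% in these data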;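 also: higher means more dye released from RNA so lower well fluorescence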
# Granule exo inh: blocks lytic granule exocytosis. AID 651702. TALL-104 LAMP-1 surface exposure, flow cytometry; cells stimulated with thapsigargin and PMA. inhibition, % at 10 µM. actives 0.66% (n = 360,000);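 active = inhibition above about 55%, limit read from the data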
# T cell HTS: T cell immune modulators affecting CD8 T cell-vesicle binding. 2C CD8+ T cell-vesicle binding, flow cytometry; active compounds read low. response (vesicle binding), % at 7 µM. actives 0.068% (n = 330,000);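 active = response, share of CD8 T cells binding vesicles, and their 90th percentile fluorescence all below set limits, cut at about 80% in these data, passing the limit was not always enough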;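 also: values below 100% mean blocked vesicle binding to the CD8+ T cells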
#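 incubation = binding step 1.5 h, 37 °C, antibody labelling 20 min, ice | test system = 2C mouse CD8+ T cells | read-out basis = percent CD8+ FL2 mean versus row control | controls = Peptide-free naked vesicles (low) and QL9 vesicles with 0.7% DMSO vehicle (high) | detection = flow cytometry of vesicle-bound cells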
# MPTP block: permeability transition pore inhibition | isolated mouse mitochondria, Ca2+ swelling absorbance, 30 min | inhibition, % at 10 µM | actives 1.4% (n = 360,000) | AID 602449;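 active = inhibition of 50% or more, scaled per plate between neutral and stimulator controls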
# B2AR ag: activates human beta-2 adrenergic receptor causing internalization | actives 0.43% (n = 340,000) | P07550 | AID 504454 | response, % (no concentration beside the values) | Am2.2-beta2AR cells, FAP receptor internalization, flow cytometry;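 active = response above a set limit, near 3 SD of response in nonfluorescent compounds, cut at about 42% in these data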
# Target sequence (P07550 whole entry, looked up): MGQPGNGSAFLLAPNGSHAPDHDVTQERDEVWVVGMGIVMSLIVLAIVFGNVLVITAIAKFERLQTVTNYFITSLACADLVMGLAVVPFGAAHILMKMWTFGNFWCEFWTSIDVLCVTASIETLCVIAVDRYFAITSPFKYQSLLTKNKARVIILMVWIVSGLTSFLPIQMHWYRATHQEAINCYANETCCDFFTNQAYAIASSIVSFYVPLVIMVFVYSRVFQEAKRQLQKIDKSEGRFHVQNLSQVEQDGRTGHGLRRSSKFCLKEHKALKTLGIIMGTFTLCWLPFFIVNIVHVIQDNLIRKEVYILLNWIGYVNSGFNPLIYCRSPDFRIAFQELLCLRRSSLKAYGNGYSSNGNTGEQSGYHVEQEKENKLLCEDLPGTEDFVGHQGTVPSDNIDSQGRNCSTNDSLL
# V-ATPase pHluor: alters yeast V-ATPase proton transport | actives 0.37% (n = 350,000) | response, % at 10 µM | S. cerevisiae, pHLuorin cytosolic pH fluorescence | AID 504577; in the data active = response mostly above about 7.3%, no sharp cut-off; inactive = mostly below about 5.4%; also: actives read high
# A number is an active result; i = inactive; nt = no result shown; ! = a repeat was not active.
SMILES,rCAG RNA binder,Granule exo inh,T cell HTS,MPTP block,B2AR ag,V-ATPase pHluor
O=C(O)CSc1nc(-c2ccccc2)c(-c2ccccc2)[nH]1,i,i,i,i,i,i
COc1ccc(Nc2nc(-c3ccccc3)nc3ccccc23)c(OC)c1,i,i,i,i,i,i
COc1cc(/C=C2/C(=O)ON=C2c2ccccc2)ccc1O,i,i,i,i,42,i
O=C1NN(c2ccc(Br)cc2)C(=O)/C1=C\c1ccc(O)cc1O,45.9,i,i,i,i,i
CCN(CC)c1ccc(NC(=O)C2=CC=CN3CCS(=O)(=O)N=C23)cc1,i,i,0.0,i,i,i
Cc1cccc(N=N/C(=C\O)C(=O)c2ccc(Br)cc2)c1,i,101,i,i,i,i
CN(C)S(=O)(=O)Oc1ccc(C(=O)Nc2cccc(Cl)c2)cc1,i,i,i,i,i,i
COC(=O)[C@]12C[C@H](CC(=O)N3CCCCC3)C(=O)N(Cc3ccc(Cl)cc3Cl)C1=C[C@H](C(C)C)O[C@@H]2C1CC1,i,nt,nt,nt,nt,nt
CCN(CC)CCOC(=O)/C=C/c1ccccc1,i,i,i,i,i,i
O=C(C[C@H]1C[C@H](C(=O)N2CCCCC2)[C@@]2(CCc3ccccc3)c3[nH]c4cc(-c5ccco5)ccc4c3CCN2C1=O)NCCN1CCOCC1,i,i,nt,i,42.5,i
CN1CCCCC(NC(=O)COCc2ccccc2)C1=O (stereo not drawn),i,nt,nt,nt,nt,nt
O=C1/C(=C/Nc2ccc3c(c2)OCO3)CCc2ccccc21,i,97.9,i,i,i,i
COC(=O)C1=C(O)/C(=C\c2ccc(CNC(=O)C(=O)Nc3ccc(C)cc3)o2)N=C1C,i,i,i,i,56.4,i
COc1cc(=O)oc(C=O)c1C,i,nt,nt,nt,nt,nt
Cc1nc(-c2cccnc2)sc1C(=O)N/N=C/c1ccccc1Cl,i,i,i,i,42.2,i
O=C(O)c1ccccc1NS(=O)(=O)c1ccc(N/N=C/c2cccc(O)c2O)c([N+](=O)[O-])c1,92,i,nt,i,i,i
O=C(Nc1ccc(Oc2ncnc3cc(Cl)ccc23)nc1)c1ccc(F)cc1,nt,nt,i,nt,nt,nt
N#Cc1c(-c2ccco2)nc(SCc2ccc(F)cc2)[nH]c1=O,50,i,i,i,i,i
COCCCNC(=O)Cn1c(=O)oc2cc(S(=O)(=O)N3CC(C)CC(C)C3)ccc21 (stereo not drawn),i,i,i,i,i,20
CCN1CCN(c2cc(C)c3cc(NC(=S)N4CCN(c5ccccc5)CC4)ccc3n2)CC1,i,56,i,i,i,i
CCn1c(O)c(N=NC(=O)c2ccc(CSc3nncn3C)cc2)c2ccccc21,i,i,i,i,53.0,i
CC1(C)CC(=O)C=C(c2ccc(-c3ccc4[nH]ccc4c3)cc2)C1=O,i,70,nt,i,nt,i
Cc1ccc2[nH]cc(CCNC(=O)/C=C/c3ccco3)c2c1,i,i,77.9,i,i,i
CC1=NNC(=O)/C1=C\c1cn(-c2ccccc2)nc1-c1ccccc1,i,i,i,i,81.8,i
O=C(N[C@@H](Cc1cccnc1)C(=O)N1CCC[C@H]1C(=O)NCCc1ccccc1Cl)c1ccccc1,i,nt,nt,nt,nt,nt
SMILES,rCAG RNA binder,Granule exo inh,T cell HTS,MPTP block,B2AR ag,V-ATPase pHluor
CN(CCO)c1ccc(C=NNc2ccc([N+](=O)[O-])cc2S(=O)(=O)Nc2ccccc2C(=O)O)cc1,91,i,i,i,nt,nt
CCC1=NN2C(=N)/C(=C\c3cccn3-c3c(C)cccc3C)C(=O)N=C2S1,i,i,i,i,i,i
Cc1ccc(-c2nc(CS(=O)CC(=O)NCc3ccccc3)c(C)o2)cc1 (stereo not drawn),i,i,i,i,i,i
O=C(Cc1csc(N2CCOCC2)n1)N/N=C/c1ccc(O)c(O)c1O,i,i,nt,i,46.0,i
O=[N+]([O-])c1ccc(CN2[C@H](COCc3ccccc3)C=CS2(=O)=O)cc1,i,nt,nt,nt,nt,nt
CCOc1ccc(CCNC(=O)CCS(=O)(=O)c2ccc(C)cc2)cc1OCC,i,i,0.0,i,i,i
CN(C)/C=N/C(=S)Nc1ccccc1F,i,i,i,i,51.1,i
O=C1S/C(=C/c2ccc(N3CCOCC3)o2)C(=O)N1Cc1ccc(F)cc1,i,78,i,i,i,i
COc1ccc(/C=C2/C(=O)N(c3ccccc3)N=C2C)cc1Br,i,i,i,i,76,i
O=[N+]([O-])c1cccc(C2=Nn3c(nnc3-c3ccccc3)SC2)c1,i,nt,nt,nt,nt,nt
CC1=C(C(=O)OCc2ccccc2)C(c2ccc([N+](=O)[O-])cc2)NC(=O)N1CCCC(=O)O (stereo not drawn),i,61.9,i,i,i,i
Clc1ccc(-n2c(SCc3cccc4ccccc34)nnc2-c2ccccc2)cc1,i,nt,nt,nt,nt,nt
O=Cc1cc2ccccc2nc1SCCCF,i,59,i,i,i,i
COc1cc(/C=C2/C(=O)N(c3ccccc3)N=C2C)ccc1OS(=O)(=O)c1ccccc1,nt,nt,i,nt,nt,nt
O=C(CSc1ccccc1)Nc1nc2ccccc2[nH]1,i,i,i,i,i,32
O=[N+]([O-])c1ccc(CSc2nnc(-c3cccc(Cl)c3)n2Cc2ccco2)cc1,i,nt,nt,nt,nt,nt
CCc1cc2c(nc1CC)CCCN2S(=O)(=O)c1ccc(C(F)(F)F)cc1,i,nt,nt,nt,nt,nt
S=C(Nc1cccc(Cl)c1)N(CCCN1CCCC1)Cc1cccn1Cc1ccc(Cl)cc1,i,84.6,i,i,i,i
C=CCN=C1NC(c2ccccc2)C(C(=O)OC)=C(C)N1C (stereo not drawn),i,nt,nt,nt,nt,nt
C#CCNC(=O)C[C@@H]1C[C@@](CCC(=O)OCC)(C(=O)OCC)C2=CCCCN2C1=O,i,nt,nt,nt,nt,nt
COc1ccc(CN2CCOCCOCCN(Cc3ccc(OC)cc3)CCOCCOCC2)cc1,i,i,i,i,i,i
CCNCc1ccccc1OCc1ccccc1,i,i,i,i,i,i
CCCCCCCC/C=C\CCCCCCCC(=O)O,i,i,i,i,i,i
CN1/C(=C/C(=O)c2nc(S(C)(=O)=O)ncc2Cl)C(C)(C)c2ccccc21,nt,57.7,i,i,48.0,i
C=CCN1C(=O)/C(=C2/Sc3ccccc3N2CCCS(=O)(=O)O)SC1=S,85,i,i,i,i,i
O=C1CC(c2nc3ccccc3[nH]2)CN1Cc1ccccc1 (stereo not drawn),i,i,46.8,i,i,i
O=C(O)C1Nc2c(cccc2C(F)(F)F)C2C=CCC12 (stereo not drawn),nt,nt,i,nt,nt,nt
O=C(O)CN1C(=O)/C(=C/c2cccc(Cl)c2)Oc2ccccc21,52.2,i,i,i,i,i
CCOC(=O)c1c(NC(=O)C2CCCCC2C(=O)O)sc2c1CCCCC2 (stereo not drawn),44.8,i,i,i,i,i
Cc1ccc(-c2cc(C#N)c3n(c2=O)CCC3)cc1,i,nt,nt,nt,nt,nt
